In ChEMBL document CHEMBL1157079, “Labdane diterpenes from the aerial parts of Curcuma comosa enhance fetal hemoglobin production in an erythroid cell line” (J Nat Prod, 2010):
Calls of active or inactive are those of the source. The calls are words filed in the database; no cut-off is given here.

Assays:
K562 [1] = test: Induction of fetal heamoglobin level in human K562 cells assessed as increase in enhanced-GFP expression under the control of gamma-globin promoter at 30 uM after 5 days by flow cytometry; assay type: functional
Procedure, shortened: (§1)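 Stable reporter line K562::∆Gγ-Aγ EGFP, carrying the EGFP gene under a γ-globin promoter within the intact human β-globin locus. Compounds tested at 5-100 µM. Read-out is EGFP expression as fold change relative to untreated, with % cell viability measured alongside. Hemin 50 µM and cisplatin 10 µM serve as reference inducers, with a DMSO vehicle control. Values are mean ± SD of three independent experiments.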

[2] = Cytotoxicity against human K562 cells assessed as cell viability at 30 uM; assay type: cell-based; details: read-out: Activity; procedure, shortened: as §1
K562 [3] = test: Induction of fetal heamoglobin level in human K562 cells assessed as increase in enhanced GFP expression under the control of gamma-globin promoter at 5 uM after 5 days by flow cytometry; assay type: functional; procedure, shortened: as §1
[4] = Cytotoxicity against human K562 cells assessed as cell viability at 5 uM; assay type: cell-based; details: read-out: Activity; procedure, shortened: as §1
K562 [5] = test: Induction of fetal heamoglobin level in human K562 cells assessed as increase in enhanced-GFP expression under the control of gamma-globin promoter at 5 to 100 uM after 5 days by flow cytometry; assay type: functional, cell-based; procedure, shortened: as §1
K562 [6] = test: Induction of fetal heamoglobin level in human K562 cells assessed as increase in enhanced GFP expression under the control of gamma-globin promoter after 5 days by flow cytometry; assay type: functional, cell-based; procedure, shortened: as §1
[7] = Cytotoxicity against human K562 cells assessed as cell viability at 20 uM; assay type: cell-based; details: read-out: Activity; procedure, shortened: as §1
K562 [8] = test: Induction of fetal heamoglobin level in human K562 cells assessed as increase in enhanced-GFP expression under the control of gamma-globin promoter at 20 uM after 5 days by flow cytometry; assay type: functional; procedure, shortened: as §1

Structure (SMILES)	fold change (FC) (K562 [1])	viability at 30 µM [2] [%]	fold change (FC) (K562 [3])	viability at 5 µM [4] [%]	Activity (K562 [5])	Activity (K562 [6])	viability at 20 µM [7] [%]	fold change (FC) (K562 [8])
C=C1CC[C@H]2C(C)(C)CCC[C@]2(C)[C@H]1C[C@@H](O)C1=CCOC1=O [CURCUCOMOSIN C]	1.2	75.8						
C=C1CC[C@H]2C(C)(C)C(=O)CC[C@]2(C)[C@H]1/C=C/C1=CCOC1=O [CURCUCOMOSIN A]			1	85.8	inactive			
C=C1CC[C@H]2C(C)(C)[C@@H](O)CC[C@]2(C)[C@H]1/C=C/C1=CCOC1=O [CURCUCOMOSIN B]			1	87.7	inactive			
C=C1CC[C@H]2C(C)(C)CCC[C@]2(C)[C@H]1/C=C/c1ccoc1 [CORONARIN E]			0.7	87.2	inactive			
C=C1CC[C@H]2C(C)(C)CCC[C@]2(C)[C@H]1/C=C/C1=C(O)COC1=O [ZERUMIN]			1	87.5	inactive			
C=C1CC[C@H]2C(C)(C)CCC[C@]2(C)[C@H]1C/C=C1/C(=O)OC[C@@H]1O [ISOCORONARIN D]						Dose-dependent effect	80.7	1.6
C=C1CC[C@H]2C(C)(C)CCC[C@]2(C)[C@H]1/C=C/C1=CCOC1=O [VILLOSIN]			1	88.9	inactive			
